# Activity calls are given as the source filed them.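 Rule for the calls, unless noted: active = inhibition above 20% together with a positive visual image hit; inconclusive = visual image hit but inhibition not above 20%; inactive = no visual image hit.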
# What was measured:
# [1] = inhibitors of TNFa-induced NFkB p65 translocation, primary screen, imaging, HUVEC, MLSMR starter and 10KST1 sets (AID 438); settings: HUVEC TNFa-induced p65 nuclear translocation; cell count: measured here: nuclei count (cytotoxicity indicator), at 2.08 µM; inhibition: at 2 µM, stronger effect = higher value, 0% TNFa-plus-vehicle, 100% no-TNFa wells;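 note: compound added about 3h40 before a 20 min TNFalpha stimulation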;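 for inhibition: signal is the nuclear over cytoplasmic p65 intensity ratio per well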
# [2] = endothelial E-selectin expression blockers – imaging, HUVEC, immunofluorescence, MLSMR starter and 10KST1 sets, primary screen (AID 487;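 active = visually confirmed hit in the image check and inhibition above 20%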;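 for inhibition: signal is fraction of cell area covered by stained E-selectin grains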;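 for nuclei count: 100% = median nuclei count of all wells on the same plate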); settings: HUVEC TNFalpha-induced E-selectin immunofluorescence imaging, at 2 µM; inhibition: stronger effect = higher value; nuclei count: measured here: cell number, toxicity
# [3] = Primary imaging screen for DUSP6 inhibitors that restore phospho-Erk in transfected HeLa cells, chemical complementation (AID 609;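 active = compounds giving at least 50% inhibition in the cell-based MKP-3 phosphatase rescue imaging test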;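 for inhibition: phospho-Erk level distribution per well compared with pooled transfected vehicle control wells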); settings: HeLa MKP-3 transfected, phospho-Erk imaging KS statistic, at 10 µM, cells stimulated with TPA for 15 min
# [4] = molecular target: Dual specificity protein phosphatase 6 (Homo sapiens) (UniProt Q16828); assay: as above; settings: HeLa MKP-3 transfected, phospho-Erk imaging KS statistic; at 10 µM; stronger effect = higher value; cells stimulated with TPA for 15 min
# [5] = molecular target: Voltage-gated potassium channel subunit beta-2 (Rattus norvegicus) (UniProt P62483); assay: inhibitors of rat Kvbeta2 reductase activity – biochemical, NADPH fluorescence, primary screen (AID 622;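 active = fluorescence slope higher than the sample average by over 3 SD, cut at about -0.22 in these data, passing the limit was not always enough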;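 note: slope of raw intensity against log time taken from 70 to 1610 s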); settings: recombinant KvBeta, 4-cyanobenzaldehyde reduction, at 10 µM, stronger effect = higher value
# [6] = molecular target: Voltage-gated potassium channel subunit beta-2 (Rattus norvegicus) (UniProt P62483); assay: enhancers of rat Kvbeta2 NADPH turnover – biochemical, NADPH fluorescence, primary screen (AID 623;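 active = NADPH fluorescence slope more negative than the mean of all samples by about 3 SD, 99.7% confidence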;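 note: fluorescence intensity change per second fitted from 20 to 320 s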); settings: Recombinant KvBeta, NADPH fluorescence decrease slope, 10 min; at 10 µM; stronger effect = lower value
# [7] = molecular target: Muscarinic acetylcholine receptor M4 (Homo sapiens) (UniProt P08173); assay: M4-linked GIRK flux change, two-sided – cell-based, HEK293 M4/GIRK, thallium flux, BTC-AM, M4 allosteric agonist project, primary screen (AID 625;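 active = fluorescence slope after compound addition differing from the mean of all tested samples at 99.7% confidence, mostly higher but some lower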;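 note: thallium influx through GIRK channels coupled to M4 in HEK293 cells with BTC-AM dye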); settings: at 10 µM, actives lie on both sides
# In short: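 Material – HEK293 cells with M4 receptor and GIRK channels · Buffer or medium – pH 7.3 thallium assay buffer · Doses – one dose, 10 µM final · Timing – cells overnight at 37 °C, BTC-AM loading 1 h, reads 2 min total · Measured by – kinetic fluorescence with BTC-AM dye · Controls – carbachol and DMSO controls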
# [8] = inhibitors of larval lipid processing in zebrafish, primary screen, whole organism, PED6 fluorescence, gall bladder and intestine (AID 686;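 active = a full or partial loss of lipid-probe fluorescence in the fish gall bladder, intestine or both, judged by eye; inactive = no fluorescence loss, or compound toxic to the fish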;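 note: larvae 5 to 7 days old with five fish per well; signal comes from phospholipase A2 cleavage of quenched PED6 carried via bile; overnight exposure to compound and PED6 before scoring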); settings: Zebrafish larvae PED6 lipid processing, fluorescence scoring; screened at 20 µM (by protocol)
# In short: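 system = live zebrafish larvae aged 5-7 days, whole organism | probe or stimulus = ingested quenched lipid PED6 at 100 nM | doses = 20 µM single dose | timing = overnight exposure | detection = fluorescence microscopy with visual scoring of gall bladder and intestine | read-out = visual per-well fluorescence inhibition score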
# [9] = loss of swimming-algae plug formation – whole organism, Chlamydomonas reinhardtii, WT vs cilia-less mutant, absorbance, 96-well, primary screen (AID 463189;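 active = inhibition at or above 50% relative to wild type and mutant plate controls; inactive = inhibition below 50%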;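 note: 0% = wild type cc124 cells in DMSO and 100% = ciliumless bld1 mutant cells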); settings: Chlamydomonas reinhardtii gravitaxis, OD600 absorbance, 2 days; at 10 µM; stronger effect = higher value
# [10] = measured here: cell density z-score
# [11] = measured here: nuclear c-Myc green intensity z-score
# [12] = measured here: nuclear pErk red intensity z-score, stronger effect = higher value
# Chain of Voltage-gated potassium channel subunit beta-2 (Rattus norvegicus) (P62483 whole entry, looked up): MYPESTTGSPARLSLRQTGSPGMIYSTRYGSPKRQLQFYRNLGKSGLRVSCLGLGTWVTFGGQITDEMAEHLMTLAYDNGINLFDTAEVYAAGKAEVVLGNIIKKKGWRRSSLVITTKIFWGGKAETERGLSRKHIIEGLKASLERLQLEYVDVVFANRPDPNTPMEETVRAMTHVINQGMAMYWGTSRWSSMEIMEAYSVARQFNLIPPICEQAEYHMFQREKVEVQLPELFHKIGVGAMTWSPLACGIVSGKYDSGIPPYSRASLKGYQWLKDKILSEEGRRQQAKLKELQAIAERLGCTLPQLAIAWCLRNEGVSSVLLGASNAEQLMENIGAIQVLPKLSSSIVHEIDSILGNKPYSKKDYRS
# Chain of Dual specificity protein phosphatase 6 (Homo sapiens) (Q16828 whole entry, looked up): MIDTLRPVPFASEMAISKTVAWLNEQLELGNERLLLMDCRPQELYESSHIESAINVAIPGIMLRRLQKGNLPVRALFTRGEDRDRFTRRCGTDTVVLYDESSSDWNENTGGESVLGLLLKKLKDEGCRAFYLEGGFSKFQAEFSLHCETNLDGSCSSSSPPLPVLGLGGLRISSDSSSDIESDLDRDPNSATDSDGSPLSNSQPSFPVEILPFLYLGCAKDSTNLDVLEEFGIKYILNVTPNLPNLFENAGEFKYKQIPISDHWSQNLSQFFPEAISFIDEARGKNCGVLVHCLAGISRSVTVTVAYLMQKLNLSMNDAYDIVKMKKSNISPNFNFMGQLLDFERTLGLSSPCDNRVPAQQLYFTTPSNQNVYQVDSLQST
# Chain of Muscarinic acetylcholine receptor M4 (Homo sapiens) (P08173 whole entry, looked up): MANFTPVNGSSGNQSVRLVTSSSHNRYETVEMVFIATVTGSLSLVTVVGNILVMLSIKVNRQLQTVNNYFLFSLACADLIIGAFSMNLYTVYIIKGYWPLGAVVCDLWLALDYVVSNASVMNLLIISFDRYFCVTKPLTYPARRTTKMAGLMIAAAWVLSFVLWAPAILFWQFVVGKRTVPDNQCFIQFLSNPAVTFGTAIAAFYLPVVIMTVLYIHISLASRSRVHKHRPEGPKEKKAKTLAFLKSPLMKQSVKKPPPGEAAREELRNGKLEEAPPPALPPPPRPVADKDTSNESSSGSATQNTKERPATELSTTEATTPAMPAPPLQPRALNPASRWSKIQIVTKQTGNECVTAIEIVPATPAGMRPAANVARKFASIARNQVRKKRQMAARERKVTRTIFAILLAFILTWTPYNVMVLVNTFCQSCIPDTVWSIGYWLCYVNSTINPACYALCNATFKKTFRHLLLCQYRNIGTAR
SMILES,cell count [1],inhibition [1],inhibition [2],nuclei count [2],"z-score [3, 10]","z-score [3, 11]","z-score [3, 12]",inhibition [4],fluorescence slope [5],NADPH fluorescence slope [6],fluorescence slope [7],outcome [8],inhibition [9]
Cn1cc(Cl)nc1C(O)c1ccccc1 (stereo not given),629,-11% (inactive),-61.5% (inactive),174%,0.432,-0.744,-0.497,-0.233% (inactive),-0.481 (inactive),-2.6e-05 (inactive),0.00721 (inactive),inactive,20.3% (inactive)
CCCc1nc2n[nH]c(N)c2c2c1CCCC2,478,-12.3% (inactive),-64.3% (inactive),118%,-0.479,-0.89,-1.19,-2.09% (inactive),-0.48 (inactive),-0.000102 (inactive),0.00548 (inactive),inactive,-1.38% (inactive)
COc1ccc(C2Nc3ccccc3C(=O)N2Cc2ccco2)cc1CN1C(=O)c2ccccc2C1=O (stereo not given),691,-6.9% (inactive),20.3% (inactive),132%,0.751,-1.72,0.41,9.07% (inactive),-0.461 (inactive),-4.4e-05 (inactive),0.00497 (inactive),inactive,8.71% (inactive)
OC1(C2(O)CC(c3ccccc3)ON2)CCCCC1 (stereo not given),713,6.2% (inactive),-8.5% (inactive),141%,0.0893,0.138,-1.51,-5.81% (inactive),-0.444 (inactive),-3.6e-05 (inactive),0.00531 (inactive),inactive,0.004% (inactive)
Cc1ccc(N(CC(O)CN(C)C)S(=O)(=O)c2ccccc2)cc1 (stereo not given),587,-9.4% (inactive),6.4% (inactive),192%,1.28,-0.151,0.0736,-4.59% (inactive),-0.384 (inactive),-7.3e-05 (inactive),0.00579 (inactive),inactive,11.5% (inactive)
Cc1ccc(-n2ncc3c(N4CCC(C(N)=O)CC4)ncnc32)c(C)c1,525,-15.6% (inactive),-31.1% (inactive),113%,-0.735,0.453,-0.332,7.42% (inactive),-0.391 (inactive),-3.9e-05 (inactive),0.0065 (inactive),inactive,42.2% (inactive)
COc1cc(C2C(C(=O)c3sc(C)nc3C)=C(O)C(=O)N2CCN(C)C)cc(OC)c1OC (stereo not given),398,3.6% (inactive),-36.2% (inactive),155%,0.333,0.0451,0.204,3.56% (inactive),-0.446 (inactive),-0.000115 (inactive),0.00444 (inactive),inactive,-3.66% (inactive)
COC(=O)c1sc(NC(=O)c2oc3ccccc3c2C)nc1C,594,-0.2% (inactive),-146% (inactive),150%,0.222,-0.561,-0.214,25.8% (inactive),-0.269 (inactive),-4e-05 (inactive),0.00832 (inactive),inactive,-10.3% (inactive)
CN=C(c1ccco1)n1c(=S)nc(-c2ccco2)n(C)c1=S,339,-5.2% (inactive),-204% (inactive),126%,0.329,-0.895,-0.461,-2.59% (inactive),-0.522 (inactive),-0.000102 (inactive),0.00396 (inactive),inactive,28.5% (inactive)
CC(C)Sc1nnc2n(CCc3ccccc3)c(=O)c3c4c(sc3n12)COC(C)(C)C4,532,-8% (inactive),-61.3% (inactive),139%,0.633,-0.0361,-0.58,7.93% (inactive),-0.435 (inactive),-2.4e-05 (inactive),0.00702 (inactive),inactive,19% (inactive)
O=C(c1ccc(-n2cnnn2)cc1)N1CCOCC1,670,-3.5% (inactive),18.9% (inactive),171%,0.439,-0.115,0.866,4.72% (inactive),-0.492 (inactive),-4.1e-05 (inactive),0.00579 (inactive),inactive,-1.94% (inactive)
Clc1ccc(-n2ncc3c(N4CCCC4)ncnc32)cc1,589,-9.4% (inactive),-131% (inactive),94.9%,-3.24,1.27,1.5,7.42% (inactive),-0.411 (inactive),-5e-05 (inactive),0.00915 (inactive),inactive,134% (active)
CC(=O)/C(C#N)=C1\NC(=O)C(Cc2ccccc2)S1 (stereo not given),574,-16.2% (inactive),5.4% (inactive),183%,0.151,0.495,0.071,-8.59% (inactive),-0.425 (inactive),-6.1e-05 (inactive),0.00604 (inactive),inactive,3.86% (inactive)
CC1(C)Cc2c(C#N)c(SCC(=O)c3ccccc3)nc(N3CCOCC3)c2CS1,567,-9.1% (inactive),-119% (inactive),93.2%,0.0433,-1.53,0.585,5.42% (inactive),-0.491 (inactive),1.6e-05 (inactive),0.00928 (inactive),inactive,34.2% (inactive)
CC(C(=O)NC(=O)NCc1ccccc1)N1C(=O)c2ccccc2C1=O (stereo not given),655,6.1% (inactive),-28.7% (inactive),94.9%,0.127,0.0595,-0.687,-11.4% (inactive),-0.461 (inactive),-4.3e-05 (inactive),0.00457 (inactive),inactive,-4.8% (inactive)
COc1ccc(CSc2nnc3n(C)c(=O)c4c5c(sc4n23)CCCC5)cc1,563,-1.3% (inactive),-140% (inactive),184%,0.888,-0.948,-1.27,17.8% (inactive),-0.41 (inactive),-1.6e-05 (inactive),0.00522 (inactive),inactive,1.97% (inactive)
COCc1n[nH]c(=S)n1-c1cccc2ccccc12,533,-1.3% (inactive),-25.8% (inactive),173%,0.455,0.388,0.964,5.95% (inactive),-0.415 (inactive),-4.6e-05 (inactive),0.00527 (inactive),inactive,4.29% (inactive)
Cc1csc(SCCn2c(Br)nc3c2c(=O)[nH]c(=O)n3C)n1,541,-22.3% (inactive),-35.3% (inactive),180%,0.452,0.745,0.738,-12.6% (inactive),-0.409 (inactive),-4.5e-05 (inactive),0.00514 (inactive),inactive,31.8% (inactive)
COc1cc(C(=O)Nc2ccc(O)cc2C(=O)O)ccc1OC(C)=O,645,3.6% (inactive),31.5% (inactive),95.3%,-0.0173,0.715,-0.436,5.35% (inactive),-0.547 (inactive),-6.2e-05 (inactive),0.00561 (inactive),inactive,13.9% (inactive)
Cc1ccc(-n2ncc3c(NCCCN4CCCC4=O)ncnc32)c(C)c1,563,-12.5% (inactive),-40.1% (inactive),134%,0.612,-0.125,-2.3,13.4% (inactive),-0.358 (inactive),1.3e-05 (inactive),0.00773 (inactive),inactive,0.102% (inactive)

# Reference: PubChem BioAssay
